# pIC50: −log10 of the molar value.
# How the values were obtained:
# [1] = molecular target: T1, 3-hydroxy-3-methylglutaryl-coenzyme A reductase (Rattus norvegicus, UniProt P51639); assay: Inhibition of rat liver microsomal HMG-CoA reductase
# T1 sequence (P51639 whole entry): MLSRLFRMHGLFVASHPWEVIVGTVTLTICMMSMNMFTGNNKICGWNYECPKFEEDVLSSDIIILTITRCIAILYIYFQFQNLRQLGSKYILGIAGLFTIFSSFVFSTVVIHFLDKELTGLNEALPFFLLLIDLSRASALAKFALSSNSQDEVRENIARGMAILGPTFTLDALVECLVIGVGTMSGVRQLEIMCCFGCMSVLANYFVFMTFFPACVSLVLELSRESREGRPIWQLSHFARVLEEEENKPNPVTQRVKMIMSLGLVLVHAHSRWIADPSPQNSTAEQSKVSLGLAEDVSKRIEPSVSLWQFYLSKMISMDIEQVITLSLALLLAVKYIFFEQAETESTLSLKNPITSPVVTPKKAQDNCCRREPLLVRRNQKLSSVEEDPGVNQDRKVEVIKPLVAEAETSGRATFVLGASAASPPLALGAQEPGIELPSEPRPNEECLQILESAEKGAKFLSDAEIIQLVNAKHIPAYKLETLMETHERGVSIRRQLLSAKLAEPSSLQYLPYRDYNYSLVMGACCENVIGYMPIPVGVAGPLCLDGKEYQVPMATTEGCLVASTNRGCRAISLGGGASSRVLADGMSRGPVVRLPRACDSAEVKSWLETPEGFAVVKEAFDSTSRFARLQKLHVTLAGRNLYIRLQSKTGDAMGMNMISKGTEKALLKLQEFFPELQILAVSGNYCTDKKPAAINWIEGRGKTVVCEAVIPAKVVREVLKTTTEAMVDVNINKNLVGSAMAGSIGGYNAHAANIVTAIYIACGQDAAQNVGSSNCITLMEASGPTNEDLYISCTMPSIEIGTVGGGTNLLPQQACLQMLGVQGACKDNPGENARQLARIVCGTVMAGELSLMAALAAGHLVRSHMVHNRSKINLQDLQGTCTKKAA
# Procedure, shortened: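 Test agents run as sodium salts of the dihydroxy carboxylic acids, against rat liver microsomal enzyme. Five dose levels per inhibitor, at least in duplicate, on at least two separate occasions. IC50 given as the mean, with pravastatin sodium salt as reference.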
# [2] = Lipophilicity was determined; format: physicochemical; settings: octanol/water
pIC50 [1],logD [2],Compound
9.30,2.8,COC(=O)C[C@H](O)C[C@H](O)/C=C/n1c(C(C)C)cc(-c2cccc(Br)c2)c1-c1ccc(F)cc1
8.70,2.57,COC(=O)C[C@H](O)C[C@H](O)/C=C/n1c(C(C)C)cc(-c2cccc(Cl)c2)c1-c1ccc(F)cc1
8.70,–,COC(=O)C[C@H](O)C[C@H](O)/C=C/n1c(C(C)C)cc(-c2ccccc2)c1-c1ccc(F)cc1
6.98,–,COC(=O)C[C@H](O)C[C@H](O)CCn1c(C(C)C)cc(-c2ccc(F)cc2)c1-c1ccc(F)cc1
8.70,–,COC(=O)C[C@H](O)C[C@H](O)/C=C/n1c(C(C)C)cc(-c2ccccn2)c1-c1ccc(F)cc1
7.16,–,COC(=O)C[C@H](O)C[C@H](O)/C=C/n1c(C(C)C)cc(-c2ccc(F)cc2)c1-c1cccc(Br)c1
7.60,–,COC(=O)C[C@H](O)C[C@H](O)/C=C/n1c(C(C)C)cc(-c2ccc(F)cc2)c1-c1ccccc1
8.70,2.1,COC(=O)C[C@H](O)C[C@H](O)/C=C/n1c(C(C)C)cc(-c2ccc(F)cc2)c1-c1ccc(F)cc1
8.30,0.9,COC(=O)C[C@H](O)C[C@H](O)/C=C/n1c(C(C)C)cc(-c2ccncc2)c1-c1ccc(F)cc1
7.15,–,COC(=O)C[C@H](O)C[C@H](O)/C=C/n1c(C(C)C)cc(-c2ccc(F)cc2)c1-c1cccc(Cl)c1
9.52,–,COC(=O)C[C@H](O)C[C@H](O)/C=C/n1c(-c2ccc(F)cc2)c(-c2ccc(F)cc2)c(Br)c1C(C)C
8.52,–,CC[C@H](C)C(=O)O[C@H]1C[C@@H](C)C=C2C=C[C@H](C)[C@H](CC[C@@H]3C[C@@H](O)CC(=O)O3)[C@H]21 [LOVASTATIN]
8.30,–,CC[C@H](C)C(=O)O[C@H]1C[C@H](O)C=C2C=C[C@H](C)[C@H](CC[C@@H](O)C[C@@H](O)CC(=O)O)[C@H]21 [PRAVASTATIN SODIUM]

# Reference: ChEMBL document CHEMBL1126905, “Inhibitors of cholesterol biosynthesis. 2. 3,5-Dihydroxy-7-(N-pyrrolyl)-6-heptenoates, a novel series of HMG-CoA reductase inhibitors” (J Med Chem, 1993)
